Experimental data taken from ChEMBL document CHEMBL3120102, “Structure-based design, synthesis and biological evaluation of novel anthra[1,2-d]imidazole-6,11-dione homologues as potential antitumor agents” (2013).

Assays:
[1] = Cytotoxicity against human H1299 cells assessed as cell viability at 1 uM after 48 hrs by MTT assay; type: functional; conditions: NCI-H1299, 48 h, read-out: Activity
In short: (§1)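 About 2×10³ H1299 cells per well were grown for 24 h at 37 °C in 5% CO2. Compound was dissolved in DMSO immediately before use, diluted in complete medium and left on cells for 48 h. MTT was then added for 4 h at 37 °C, followed by SDS/DMF lysis buffer for 16 h at 37 °C. Absorbance was read at 550 nm.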

[2] = Cytotoxicity against human H1299 cells assessed as cell viability at 10 uM after 48 hrs by MTT assay; type: functional; conditions: NCI-H1299, 48 h, read-out: Activity; in short: as §1
[3] = molecular target: Telomerase reverse transcriptase (Homo sapiens) (UniProt O14746); experiment: Inhibition of human tert transcriptional activity assessed as SEAP activity at 1 uM after 24 hrs by SEAP reporter assay; parameters: scale not given: the % may be the effect or the level left
Telomerase reverse transcriptase (Homo sapiens), sequence (O14746 whole entry): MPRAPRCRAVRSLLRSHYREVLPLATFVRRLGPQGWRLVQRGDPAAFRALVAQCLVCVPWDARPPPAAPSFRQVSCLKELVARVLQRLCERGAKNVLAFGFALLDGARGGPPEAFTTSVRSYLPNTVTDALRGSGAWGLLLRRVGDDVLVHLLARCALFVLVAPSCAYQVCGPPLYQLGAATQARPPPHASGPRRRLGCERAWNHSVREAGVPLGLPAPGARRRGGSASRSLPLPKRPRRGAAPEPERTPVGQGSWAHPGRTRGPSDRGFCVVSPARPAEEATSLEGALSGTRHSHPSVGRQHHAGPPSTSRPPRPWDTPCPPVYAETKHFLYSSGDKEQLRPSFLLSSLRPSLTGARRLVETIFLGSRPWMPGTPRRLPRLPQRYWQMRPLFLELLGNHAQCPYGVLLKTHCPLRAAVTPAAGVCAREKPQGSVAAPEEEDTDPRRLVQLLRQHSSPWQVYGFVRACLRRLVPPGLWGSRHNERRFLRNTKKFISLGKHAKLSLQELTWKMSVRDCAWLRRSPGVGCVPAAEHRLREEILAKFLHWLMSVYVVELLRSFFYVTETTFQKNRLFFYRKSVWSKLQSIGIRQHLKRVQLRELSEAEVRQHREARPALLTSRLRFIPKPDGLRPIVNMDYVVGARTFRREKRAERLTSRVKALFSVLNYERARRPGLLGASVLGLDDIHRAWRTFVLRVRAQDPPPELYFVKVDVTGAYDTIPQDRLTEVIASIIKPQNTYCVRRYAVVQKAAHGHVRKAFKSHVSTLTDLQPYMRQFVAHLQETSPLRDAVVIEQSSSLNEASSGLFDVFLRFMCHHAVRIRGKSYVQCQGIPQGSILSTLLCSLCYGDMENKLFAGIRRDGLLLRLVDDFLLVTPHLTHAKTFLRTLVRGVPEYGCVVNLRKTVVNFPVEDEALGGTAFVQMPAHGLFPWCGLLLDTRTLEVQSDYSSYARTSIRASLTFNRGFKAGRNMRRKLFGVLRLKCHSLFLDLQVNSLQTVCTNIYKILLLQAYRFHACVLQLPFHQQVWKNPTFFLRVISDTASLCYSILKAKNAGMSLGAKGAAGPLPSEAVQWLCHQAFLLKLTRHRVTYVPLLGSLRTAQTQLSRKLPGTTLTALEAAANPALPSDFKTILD
In short: (§2)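 Reporter assay for hTERT transcriptional activity using secreted alkaline phosphatase. About 2 × 10³ cells per well were grown for 24 h at 37 °C, then given fresh medium. Buffer was added to the medium: 2 M diethanolamine, 1 mM MgCl2 and 20 mM L-homoarginine. p-Nitrophenyl phosphate was added to 12 mM final. The rate of absorbance increase was read at 405 nm.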

[4] = Cytotoxicity against human H1299 cells assessed as cell viability at 100 uM after 48 hrs by MTT assay; type: functional; conditions: NCI-H1299, 48 h, read-out: Activity; in short: as §1
[5] = molecular target: Telomerase reverse transcriptase (Homo sapiens) (UniProt O14746); experiment: Inhibition of human tert transcriptional activity assessed as SEAP activity at 10 uM after 24 hrs by SEAP reporter assay; parameters: scale not given: the % may be the effect or the level left; in short: as §2
[6] = molecular target: Telomerase reverse transcriptase (Homo sapiens) (UniProt O14746); experiment: Inhibition of human tert transcriptional activity assessed as SEAP activity at 100 uM after 24 hrs by SEAP reporter assay; parameters: scale not given: the % may be the effect or the level left; in short: as §2

| Activity [3] [%] | Activity [5] [%] | Activity [6] [%] | SMILES | viability at 1 µM [1] [%] | viability at 10 µM [2] [%] | viability at 100 µM [4] [%] |
| --- | --- | --- | --- | --- | --- | --- |
| 89 | 99 | 38 | CN1CCN(C(=O)Sc2nc3ccc4c(c3[nH]2)C(=O)c2ccccc2C4=O)CC1 | 102 | 120 | 71 |
| 98 | 92 | 81 | O=C(Sc1nc2ccc3c(c2[nH]1)C(=O)c1ccccc1C3=O)c1ccccc1[N+](=O)[O-] | 80 | 78 | 76 |
|  | 77 |  | Nc1ccc2c(c1N)C(=O)c1ccccc1C2=O | 105 | 95 | 39 |
| 106 | 104 | 88 | CCN(CC)C(=O)Sc1nc2ccc3c(c2[nH]1)C(=O)c1ccccc1C3=O | 118 | 119 | 116 |
| 100 | 100 | 64 | O=C1c2ccccc2C(=O)c2c1ccc1nc(SCC(=O)N3CCCC3)[nH]c21 | 89 | 102 | 62 |
| 97 | 98 | 64 | CCN(CC)C(=O)CCSc1nc2ccc3c(c2[nH]1)C(=O)c1ccccc1C3=O | 94 | 77 | 44 |
| 100 | 96 | 54 | O=C1c2ccccc2C(=O)c2c1ccc1nc(SCCCCCl)[nH]c21 | 91 | 97 | 83 |
| 88 | 83 | 61 | COC(=O)CCCSc1nc2ccc3c(c2[nH]1)C(=O)c1ccccc1C3=O | 83 | 83 | 57 |
| 105 | 98 | 53 | O=C1c2ccccc2C(=O)c2c1ccc1nc(SCCCCCCCl)[nH]c21 | 83 | 85 | 88 |
| 111 | 100 | 14 | O=C1c2ccccc2C(=O)c2c1ccc1nc(SCCN3CCCCC3)[nH]c21 | 86 | 79 | 30 |
| 94 | 91 | 85 | CCCN(CCC)C(=O)CSc1nc2ccc3c(c2[nH]1)C(=O)c1ccccc1C3=O | 95 | 86 | 93 |
| 105 | 97 | 45 | O=C1c2ccccc2C(=O)c2c1ccc1nc(SCCC(=O)N3CCOCC3)[nH]c21 | 99 | 102 | 50 |
| 88 | 87 | 64 | COC(=O)/C=C/CSc1nc2ccc3c(c2[nH]1)C(=O)c1ccccc1C3=O | 98 | 75 | 72 |
| 85 | 50 | 8 | O=C1c2ccccc2C(=O)c2c1ccc1nc(SCCCN3CCCCC3)[nH]c21 | 71 | 70 | 38 |
| 102 | 96 | 75 | O=C(Sc1nc2ccc3c(c2[nH]1)C(=O)c1ccccc1C3=O)c1cc(C(F)(F)F)ccc1C(F)(F)F | 95 | 100 | 79 |
| 87 | 90 | 67 | O=C1c2ccccc2C(=O)c2c1ccc1nc(SCCC(=O)N3CCCC3)[nH]c21 | 107 | 110 | 57 |
| 34 | 14 | 5 | COc1cccc2c1C(=O)c1c(O)c3c(c(O)c1C2=O)C[C@@](O)(C(=O)CO)C[C@@H]3O[C@H]1C[C@H](N)[C@H](O)[C@H](C)O1 [DOXORUBICIN] | 17 | 0 | 0 |
| 119 | 105 | 36 | O=C1c2ccccc2C(=O)c2c1ccc1nc(SCCN3CCOCC3)[nH]c21 | 106 | 127 | 73 |
| 98 | 104 | 81 | O=C1c2ccccc2C(=O)c2c1ccc1nc(SC(=O)N3CCCCC3)[nH]c21 | 97 | 116 | 116 |
| 94 | 85 | 52 | C#CCSc1nc2ccc3c(c2[nH]1)C(=O)c1ccccc1C3=O | 94 | 96 | 75 |
| 97 | 91 | 69 | C=CCSc1nc2ccc3c(c2[nH]1)C(=O)c1ccccc1C3=O | 100 | 96 | 79 |
| 97 | 95 | 81 | O=C(CCc1ccccc1)Sc1nc2ccc3c(c2[nH]1)C(=O)c1ccccc1C3=O | 95 | 93 | 69 |
| 88 | 83 | 29 | Cc1ccccc1CSc1nc2ccc3c(c2[nH]1)C(=O)c1ccccc1C3=O | 88 | 81 | 76 |
| 96 | 105 | 95 | O=C1c2ccccc2C(=O)c2c1ccc1nc(SC(=O)N3CCCC3)[nH]c21 | 110 | 117 | 124 |
| 104 | 100 | 89 | Cc1cc(C(=O)Sc2nc3ccc4c(c3[nH]2)C(=O)c2ccccc2C4=O)c(C)o1 | 95 | 91 | 95 |
| 103 | 87 | 40 | O=C1c2ccccc2C(=O)c2c1ccc1nc(SCC(=O)N3CCOCC3)[nH]c21 | 91 | 88 | 70 |
| 96 | 93 | 49 | CCN(CC)C(=O)CSc1nc2ccc3c(c2[nH]1)C(=O)c1ccccc1C3=O | 97 | 90 | 54 |
| 93 | 87 | 71 | O=C1c2ccccc2C(=O)c2c1ccc1nc(SC(=O)N3CCOCC3)[nH]c21 | 89 | 94 | 90 |
| 92 | 58 | 41 | O=C1c2ccccc2C(=O)c2c1ccc1nc(SCCCCCBr)[nH]c21 | 84 | 82 | 37 |
| 111 | 105 | 53 | CCCCSc1nc2ccc3c(c2[nH]1)C(=O)c1ccccc1C3=O | 82 | 135 | 77 |

| SMILES | Activity [3] [%] | Activity [5] [%] | Activity [6] [%] | viability at 1 µM [1] [%] | viability at 10 µM [2] [%] | viability at 100 µM [4] [%] |
| --- | --- | --- | --- | --- | --- | --- |
| O=C1c2c(O)ccc(O)c2C(=O)c2c(NCCNCCO)ccc(NCCNCCO)c21 [MITOXANTRONE] | 21 | 10 | 7 | 24 | 0 | 0 |
